Here are results for 38 molecules from ChEMBL document CHEMBL1141808, “Polymethoxylated flavones derived from citrus suppress tumor necrosis factor-alpha expression by human monocytes” (J Nat Prod, 1999).

The subject of series [1] is Monocyte. Description: Inhibition of TNFalpha expression in LPS-stimulated human monocytes treated 30 mins before LPS challenge measured after 14 hrs by ELISA. The series is classed as functional, cell-based. The procedure, abridged:
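Human PBMC at 4 × 10^6/mL in DMEM with 30% FCS, glutamine and pen/strep were allowed to adhere for 2 h at 37 °C and 5% CO2. Nonadherent lymphocytes were washed off. Adherent monocytes were preincubated 30 min with graded compound concentrations, then stimulated with LPS. After 14 h, supernatants were assayed by ELISA. Values are percent of compound-free cultures, as means ± SE from three donors.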

Series [2] in a line: Cytotoxicity against human monocytes assessed as depletion of cellular LDH activity. Further details: concentration or dose not given beside the values. The following applies: monocyte. The series is classed as cell-based. A digest of the protocol:
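Viability was taken from the LPS-stimulated adherent monocyte cultures after 14 h, lysed in 1% NP40 in PBS. LDH in the lysate was measured in 50 mM sodium pyrophosphate pH 8.9 with 50 mM lactic acid and 4 mg/mL NAD. The rate of NADH formation was read at 340 nm at room temperature. More than 20% depletion was counted as cytotoxic.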

For series [3], the system named is Monocyte. Briefly: Inhibition of IL1-beta expression in LPS-stimulated human monocytes at 100 uM treated 30 mins before LPS challenge measured after 14 hrs by ELISA. The series is classed as functional. A digest of the protocol: (§1)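 Monocyte cultures were held 14 h in medium alone, with 20 ng/mL LPS alone, or with LPS plus 100 µM compound. IBMX served as reference. TNFα, IL-6, IL-8, IL-10 and MIP-1α were measured in supernatants by ELISA, and IL-1β in cell lysates made with 1% NP40 in PBS. Significance versus LPS alone was set at p < 0.05.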
(In general: In an ELISA, binding on a coated surface is turned into a signal by an enzyme label.)

For series [4], the system named is Monocyte. Briefly: Inhibition of IL6 expression in LPS-stimulated human monocytes at 100 uM treated 30 mins before LPS challenge measured after 14 hrs by ELISA. Format: functional. The procedure, abridged: as §1
Series [5] deals with Monocyte. Briefly: Inhibition of IL8 expression in LPS-stimulated human monocytes at 100 uM treated 30 mins before LPS challenge measured after 14 hrs by ELISA. The series is classed as functional. The procedure, abridged:
as §1

The subject of series [6] is Monocyte. Briefly: Inhibition of TNFalpha expression in LPS-stimulated human monocytes at 100 uM treated 30 mins before LPS challenge measured after 14 hrs by ELISA. Format: functional. The procedure, abridged:
as §1

Series [7] concerns Monocyte. Description: Inhibition of IL10 expression in LPS-stimulated human monocytes at 100 uM treated 30 mins before LPS challenge measured after 14 hrs by ELISA. Format: functional. The procedure, abridged:
as §1

The subject of series [8] is Monocyte. Briefly: Inhibition of MIP1alpha expression in LPS-stimulated human monocytes at 100 uM treated 30 mins before LPS challenge measured after 14 hrs by ELISA. The series is classed as functional. The procedure, abridged: as §1
The target in series [9] is T1, Phosphodiesterase 4 (Homo sapiens) (UniProt P27815+Q08499+Q07343+Q08493). Briefly: Inhibition of PDE4 in human U937 cells assessed as inhibition of cAMP hydrolysis at 11 uM by SPA. Particulars: U-937. Format: cell-based. A digest of the protocol:
(§2)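 PDE, mostly type IV by isoform-inhibitor sensitivity, was semipurified from U937 cells. cAMP hydrolysis was measured by scintillation proximity assay across graded compound concentrations. Rates were expressed as percent of flavonoid-free control, and the concentration giving 50% inhibition was reported.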

Series [10] concerns the target T1, Phosphodiesterase 4 (Homo sapiens). Briefly: Inhibition of PDE4 in human monocytes assessed as elevation of cytosolic cAMP level at 100 uM treated for 30 mins assessed per 10^7 cells by EIA. The series is classed as cell-based. A digest of the protocol:
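Elutriated human monocytes at 5 × 10^6/mL in complete medium (30% FCS) were precultured 2 h at 37 °C and 5% CO2. They were then exposed for 30 min to 100 µM flavone or 200 µM IBMX. Cells were lysed in cold 10 mM HEPES pH 7.6 with 1% NP40. cAMP was isolated on SAX columns, eluted with methanol/0.01 M HCl, dried, and quantified by EIA as pmol/10^7 cells.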
For orientation: Changes in cAMP serve as a functional read-out for many G protein-coupled receptors.

For series [11] the target is unchanged. Description: Inhibition of PDE4 in human U937 cells assessed as inhibition of cAMP hydrolysis at 16 uM by SPA. Particulars: U-937. The series is classed as cell-based. A digest of the protocol: as §2

Calls of active or inactive are those of the source. The calls are words filed in the database; no cut-off is given here. Some results are limits rather than exact numbers.

One may read the IC50 as the concentration that inhibits the measured activity by half. Take `COc1cc(-c2oc3c(OC)c(O)cc(O)c3c(=O)c2O)ccc1O` [LIMOCITRIN]: the IC50 with Monocyte [1] turned out to be 67 µM. The Activity in series [2] is greater than 20%.
In the series with Monocyte [1], `COc1ccc(-c2cc(=O)c3c(OC)c(OC)c(OC)cc3o2)cc1OC` [SINENSETIN] yielded an IC50 of 8 µM.
In the case of `COc1cc(O)c2c(=O)c(O)c(-c3ccc(O)c(O)c3)oc2c1` [RHAMNETIN], the IC50 with Monocyte [1] was 22 µM. In addition, the Activity in [2] was greater than 20%.
For the molecule `Oc1cc(O)c2c(c1)OC(c1ccc(O)c(O)c1)C(O)C2` (centres undefined), in the series with Monocyte [1], the result was inactive.
As to `COc1cc(-c2cc(=O)c3c(OC)c(OC)c(OC)cc3o2)cc(OC)c1OC`, 20 µM corresponded to half-maximal inhibition in the series with Monocyte [1] (IC50).
For `COc1ccc([C@@H]2CC(=O)c3c(O)cc(O)cc3O2)cc1O`, in the series on Monocyte [1], the result was inactive.
For the molecule `CC(C)Cn1c(=O)n(C)c(=O)c2nc[nH]c21` [ISOBUTYLMETHYLXANTHINE], the Activity was determined as 99.1 ng/mL in the series with Monocyte [3]; 79.7 ng/mL with Monocyte [4]; 335 ng/mL in the series on Monocyte [5]; 10.9 ng/mL in the series on Monocyte [6]; 0.651 ng/mL with Monocyte [7]; 33.2 ng/mL with Monocyte [8].
In the series with Monocyte [1], `O=c1c(O)c(-c2ccc(O)cc2)oc2cc(O)cc(O)c12` [KAEMPFEROL] had an IC50 of 20 µM. Besides, the Activity in series [2] is recorded as greater than 20%.
Take `COc1ccc(-c2oc3c(OC)c(OC)c(OC)c(O)c3c(=O)c2OC)cc1OC`: in the series on Monocyte [1], 10 µM corresponded to half-maximal inhibition (IC50).
Regarding `COc1ccc(-c2cc(=O)c3c(OC)c(OC)c(OC)c(OC)c3o2)cc1OC` [NOBILETIN], it took 10 µM to reach half-maximal inhibition with Monocyte [1] (IC50).
The molecule `COc1ccc(-c2cc(=O)c3c(O)c(OC)c(OC)c(OC)c3o2)cc1OC` [5-DEMETHYLNOBILETIN] yielded an IC50 with Monocyte [1] of 5 µM.
In the series with Monocyte [1], `COc1ccc(-c2cc(=O)c3c(OC)c(OC)c(OC)cc3o2)cc1` gave an IC50 of 22 µM.
In the series with Monocyte [1], `COc1c(-c2ccc(O)c(O)c2)oc2cc(O)cc(O)c2c1=O` [3-O-METHYLQUERCETIN] showed an IC50 of 47 µM.
As to `O=c1cc(-c2ccc(O)cc2)oc2cc(O)cc(O)c12` [APIGENIN], in the series on Monocyte [1], half-maximal inhibition (IC50) was put at 20 µM. Also, the Activity in [2] is on record as greater than 20%.
As to `C[C@@H]1O[C@@H](OC[C@H]2O[C@@H](Oc3c(-c4ccc(O)cc4)oc4cc(O[C@@H]5O[C@@H](C)[C@H](O)[C@@H](O)[C@H]5O)cc(O)c4c3=O)[C@H](O)[C@@H](O)[C@@H]2O)[C@H](O)[C@H](O)[C@H]1O`, the outcome in the series on Monocyte [1] was inactive. Also, the Activity result in series [2] is reported as “Non-toxic”.
For `O=C1C[C@@H](c2ccc(O)c(O)c2)Oc2cc(O)cc(O)c21` [ERIODICTYOL], the outcome with Monocyte [1] was inactive. Further, the Activity result in [2] is “Non-toxic”.
Take `COc1ccc([C@@H]2CC(=O)c3c(O)cc(O[C@@H]4O[C@H](CO[C@@H]5O[C@@H](C)[C@H](O)[C@@H](O)[C@H]5O)[C@@H](O)[C@H](O)[C@H]4O)cc3O2)cc1O` [HESPERIDIN]: the IC50 with Monocyte [1] is greater than 200 µM. Besides, the Activity result in [2] is “Non-toxic”.
Regarding `O=c1c(O)c(-c2ccc(O)c(O)c2)oc2cc(O)cc(O)c12` [QUERCETIN], inhibition with Monocyte [1] was half-maximal at 120 µM (IC50). Moreover, in [2], the Activity is listed as greater than 20%.
As to `Oc1cc(O)c2c(c1)O[C@H](c1ccc(O)c(O)c1)[C@H](O)C2` [(-)-EPICATECHIN], in the series with Monocyte [1], the outcome was inactive. Further, in series [2], the Activity entry is given as “Non-toxic”.
The molecule `C[C@@H]1O[C@@H](OC[C@H]2O[C@@H](Oc3cc(O)c4c(c3)O[C@H](c3ccc(O)cc3)CC4=O)[C@H](O)[C@@H](O)[C@@H]2O)[C@H](O)[C@H](O)[C@H]1O` [NARIRUTIN] yielded an IC50 with Monocyte [1] greater than 200 µM. The Activity entry in series [2] is recorded as “Non-toxic”.
In the case of `Oc1cc(O)c2c(c1)O[C@H](c1ccc(O)c(O)c1)[C@@H](O)C2` [CATECHIN], in series [2], the Activity result was “Non-toxic”.
Molecule `COc1ccc(-c2cc(=O)c3c(OC)c(OC)c(OC)c(OC)c3o2)cc1` [TANGERETIN] had an IC50 in the series on Monocyte [1] of 30 µM.
As to `O=c1cc(-c2ccccc2)oc2cc(O)c(O)c(O)c12` [BAICALEIN], in the series with Monocyte [1], the outcome was inactive. In addition, in [2], the Activity entry is “Non-toxic”.
For `O=c1c(O)c(-c2ccc(O)c(O)c2)oc2c(O)c(O)cc(O)c12` [GOSSYPETIN] the same measures were “inactive” and “Non-toxic”.
By inhibition is commonly meant the percentage by which the read-out fell short of the control. In the case of `O=c1cc(-c2ccccc2)oc2ccccc12` [FLAVONE], the IC50 in the series with Monocyte [1] amounted to 166 µM. For the same molecule, the inhibition in series [9] worked out at 50%. In addition, the Activity in series [10] came to 3.6 pmol.
Molecule `COc1cc(-c2cc(=O)c3c(O)cc(O)cc3o2)ccc1O` [CHRYSOERIOL] returned an IC50 in the series on Monocyte [1] of 22 µM.
For `C[C@@H]1O[C@@H](O[C@H]2[C@H](Oc3cc(O)c4c(c3)O[C@H](c3ccc(O)cc3)CC4=O)O[C@H](CO)[C@@H](O)[C@@H]2O)[C@H](O)[C@H](O)[C@H]1O` [NARINGIN], the IC50 with Monocyte [1] is greater than 200 µM. In [2], the Activity entry is “Non-toxic”.
For the molecule `O=c1cc(-c2ccccc2)oc2cc(O)cc(O)c12` [CHRYSIN], in the series with Monocyte [1], the outcome was inactive. The Activity result in series [2] is “Non-toxic”.
With `O=c1cc(-c2ccccc2)oc2cc(O)ccc12` [7-HYDROXYFLAVONE], the result in the series with Monocyte [1] was inactive. The Activity entry in series [2] is given as “Non-toxic”.
In the case of `O=C1CC(c2ccccc2)Oc2ccccc21` (centres undefined) [FLAVANONE], the outcome with Monocyte [1] was inactive. Moreover, the Activity entry in series [2] is recorded as “Non-toxic”.
On to `COc1ccc(-c2cc(=O)c3c(O)cc(O)cc3o2)cc1` [ACACETIN], for which half-maximal inhibition in the series with Monocyte [1] (IC50) required 22 µM. Also, the Activity in [2] is on record as greater than 20%.
`COc1ccc(-c2cc(=O)c3c(OC)cc(OC)c(OC)c3o2)cc1OC` came in with an IC50 in the series on Monocyte [1] of 16 µM.
Take `O=c1c(O)c(-c2ccccc2)oc2cc(O)cc(O)c12` [GALANGIN]: in the series on Monocyte [1], the result was inactive. The Activity result in series [2] was “Non-toxic”.
On to `O=c1c(O)c(-c2ccccc2)oc2ccccc12` [FLAVONOL], for which the result with Monocyte [1] was inactive. Moreover, in [2], the Activity result is on record as “Non-toxic”.
For `O=c1c(O)c(-c2cc(O)c(O)c(O)c2)oc2cc(O)cc(O)c12` [MYRICETIN], in the series with Monocyte [1], the outcome was inactive. For the same molecule, the Activity result in series [2] was “Non-toxic”; in series [10], 3.7 pmol. In addition, in series [11], the inhibition stood at 50%.
On to `COc1ccc(-c2cc(=O)c3c(OC)c(OC)ccc3o2)cc1OC`, for which the IC50 in the series on Monocyte [1] came out at 25 µM.
Take `COc1ccc(-c2cc(=O)c3c(O)cc(O[C@@H]4O[C@H](CO[C@@H]5O[C@@H](C)[C@H](O)[C@@H](O)[C@H]5O)[C@@H](O)[C@H](O)[C@H]4O)cc3o2)cc1O` [DIOSMIN]: the IC50 with Monocyte [1] was greater than 200 µM. Also, in series [2], the Activity result was “Non-toxic”.
Take `O=c1c(O)c(-c2ccc(O)c(O)c2)oc2cc(O)ccc12` [FISETIN]: in the series with Monocyte [1], the outcome was inactive. In addition, the Activity result in series [2] is recorded as “Non-toxic”.
